# Reference: ChEMBL document CHEMBL1122670, “Synthesis of previously inaccessible quinazolines and 1,4-benzodiazepines as potential anticonvulsants” (J Med Chem, 1984)
# pKi: −log10 of the molar value. “And” between values parts separate entries of the source, which are not always exact repeats. Identical values can stand only once. The source made the active and inactive calls.
# Legend:
# Mus musculus [1] = test: Effective dose (ED50) was determined in sc Met (pentylenetetrazole) seizure threshold test; I = Inactive.; format: functional, organism-based
# In short: (§1)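 ADD Program screen in mice. Doses of 30, 100, 300 and 600 mg/kg were given, four animals per dose, with tests at 30 min and at 4 h. sc Met endpoint: no threshold seizure (single clonic spasm of 5 s) after an sc convulsant dose 99 of pentylenetetrazol. Rotorod assessed acute neurotoxicity. ED50/TD50 were estimated graphically; Litchfield-Wilcoxon 95% confidence limits were added for selected cases.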
# Mus musculus [2] = test: Evaluated for seizure threshold test at a dose 25 mg/kg &MST is the metrazole seizure threshold to persistent clonus; I = Inactive.; format: functional, organism-based; parameters: dose 25 mg/kg
# In short: (§2)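 0.5% pentylenetetrazol (with 0.9% NaCl and 0.001% heparin) was infused into a lateral tail vein at 6.31 μL/s. Time to 3 s of persistent clonus (MST) or hindlimb tonic flexion (MMT) was converted to mg/kg infused. Tested at 0.5 h (some at 4 h or 1 h). Results are % change from controls, by Student's t test.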
# Mus musculus [3] = test: Evaluated for seizure threshold test at a dose 25 mg/kg &MMT is the maximal metrazole threshold to tonic flexion; I = Inactive.; format: functional, organism-based; parameters: dose 25 mg/kg; in short: as §2
# Mus musculus [4] = organism: Mus musculus; test: Compound was determined in rotarod test and expressed as TD50; I = Inactive.; format: ADME, organism-based; conditions: in vivo; in short: as §1
# [5] = Compound was determined in rotarod test and expressed as TD50; format: ADME, organism-based; conditions: mouse, in vivo
# In short: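 ADD Program screen in mice. Doses of 30, 100, 300 and 600 mg/kg were given, four animals per dose, with tests at 30 min and at 4 h. sc Met endpoint: no threshold seizure (single clonic spasm of 5 s) after an sc convulsant dose 99 of pentylenetetrazol. Rotorod assessed acute neurotoxicity.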
# Mus musculus [6] = test: Effective dose (ED50) was determined in sc Met (pentylenetetrazole) seizure threshold test; I = Inactive at all doses including 600 mg/kg; format: functional, organism-based; parameters: dose 600 mg/kg; in short: as §1
# Mus musculus [7] = test: Evaluated for seizure threshold test at a dose 300 mg/kg & MST is the metrazole seizure threshold to persistent clonus; I = Inactive.; format: functional, organism-based; parameters: dose 300 mg/kg; in short: as §2
# [8] = system: GABA-A receptor; anion channel; test: Inhibition of binding to GABA-A central benzodiazepine receptor (Inactive at 80 uM); format: protein-complex assay, Mus musculus
# Mus musculus [9] = test: Evaluated for seizure threshold test at a dose 300 mg/kg & MMT is the maximal metrazole threshold to tonic flexion; I = Inactive.; format: functional, organism-based; parameters: dose 300 mg/kg; in short: as §2
# Mus musculus [10] = test: Evaluated for seizure threshold test at a dose 0.2 mg/kg &MST is the metrazole seizure threshold to persistent clonus; format: functional
# In short: (§3)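 At 0.5 h (some at 1 or 4 h), 0.5% pentylenetetrazol in 0.9% NaCl with 0.001% heparin was infused into the tail vein at 6.31 μL/s. Time to 3 s persistent clonus (MST) or tonic flexion (MMT) was converted to mg/kg, reported as % change vs controls, Student's t test.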
# Mus musculus [11] = test: Evaluated for seizure threshold test at a dose 0.2 mg/kg &MMT is the maximal metrazole threshold to tonic flexion.; format: functional; in short: as §3
# Mus musculus [12] = test: Effective dose (ED50) was determined in sc Met (pentylenetetrazole) seizure threshold test; format: functional; in short: as §1
# Mus musculus [13] = test: Evaluated for seizure threshold test at a dose 1 mg/kg &MMT is the maximal metrazole threshold to tonic flexion.; format: functional; in short: as §3
# [14] = molecular target: GABA-A receptor; anion channel; test: Binding affinity for umolar GABA-A central benzodiazepine receptor; format: protein-complex assay, Mus musculus
# Mus musculus [15] = test: Evaluated for seizure threshold test at a dose 1 mg/kg &MST is the metrazole seizure threshold to persistent clonus; format: functional; in short: as §3
# [16] = Compound was evaluated for median lethal dose; format: ADME, organism-based; conditions: mouse, in vivo
# Mus musculus [17] = test: Evaluated for seizure threshold test at a dose 25 mg/kg &MST is the metrazole seizure threshold to persistent clonus; format: functional; in short: as §3
# Mus musculus [18] = test: Evaluated for seizure threshold test at a dose 25 mg/kg &MMT is the maximal metrazole threshold to tonic flexion.; format: functional; in short: as §2
# Mus musculus [19] = test: Evaluated for seizure threshold test at a dose 300 mg/kg & MMT is the maximal metrazole threshold to tonic flexion; I - Inactive.; format: functional; in short: as §2
# Mus musculus [20] = test: Evaluated for seizure threshold test at a dose 100 mg/kg & MMT is the maximal metrazole threshold to tonic flexion; I - Inactive.; format: functional, organism-based; parameters: dose 100 mg/kg; in short: as §2
# Mus musculus [21] = test: Evaluated for seizure threshold test at a dose 300 mg/kg & MST is the metrazole seizure threshold to persistent clonus; format: functional; in short: as §3
# Mus musculus [22] = test: Evaluated for seizure threshold test at a dose 100 mg/kg & MST is the metrazole seizure threshold to persistent clonus; format: functional; in short: as §3
# Mus musculus [23] = test: Evaluated for seizure threshold test at a dose 100 mg/kg & MMT is the maximal metrazole threshold to tonic flexion.; format: functional; in short: as §3
# Mus musculus [24] = test: Evaluated for seizure threshold test at a dose 100 mg/kg & MMT is the maximal metrazole threshold to tonic flexion; I - inactive; format: functional, organism-based; parameters: dose 100 mg/kg; in short: as §2
# Mus musculus [25] = test: Evaluated for seizure threshold test at a dose 1.0 mg/kg &MMT is the maximal metrazole threshold to tonic flexion.; format: functional; in short: as §3
# Mus musculus [26] = test: Evaluated for seizure threshold test at a dose 1.0 mg/kg &MST is the metrazole seizure threshold to persistent clonus; format: functional; in short: as §3
# Mus musculus [27] = test: Evaluated for seizure threshold test at a dose 30 mg/kg & MMT is the maximal metrazole threshold to tonic flexion; I = Inactive.; format: functional, organism-based; parameters: dose 30 mg/kg; in short: as §2
# Mus musculus [28] = test: Evaluated for seizure threshold test at a dose 30 mg/kg & MST is the metrazole seizure threshold to persistent clonus; format: functional; in short: as §3
# [29] = system: GABA-A receptor; anion channel; test: Inhibition of binding to GABA-A central benzodiazepine receptor (Inactive); format: protein-complex assay, Mus musculus
# Mus musculus [30] = test: Evaluated for seizure threshold test at a dose 300 mg/kg &MST is the metrazole seizure threshold to persistent clonus; format: functional; in short: as §3
# Mus musculus [31] = test: Evaluated for seizure threshold test at a dose 300 mg/kg &MMT is the maximal metrazole threshold to tonic flexion; I = Inactive; format: functional, organism-based; parameters: dose 300 mg/kg; in short: as §3
# Mus musculus [32] = test: Evaluated for seizure threshold test at a dose 30 mg/kg &MMT is the maximal metrazole threshold to tonic flexion.; format: functional; in short: as §3
# Mus musculus [33] = test: Evaluated for seizure threshold test at a dose 30 mg/kg &MST is the metrazole seizure threshold to persistent clonus; I = Inactive; format: functional, organism-based; parameters: dose 30 mg/kg; in short: as §2
structure (smiles),measurement,setting,value
Cc1cc(C(=O)c2ccccc2Cl)c(N)c(C#N)c1C,ED50,Mus musculus [1],inactive
same,Change,Mus musculus [2],Not significant
same,Change,Mus musculus [3],Not significant
same,TD50,Mus musculus [4],Not Active
Cc1cc2c(c(C#N)c1C)NC=NC2C1CCCCC1 (centres undefined),TD50,[5],> 600 mg/kg
same,ED50,Mus musculus [6],inactive
same,Change,Mus musculus [7],inactive
same,IC50,[8],Not Active
same,Change,Mus musculus [9],inactive
O=C1CN=C(c2ccccc2)c2cc(Cl)ccc2N1 [NORDAZEPAM],Change,Mus musculus [10],48%
same,Change,Mus musculus [11],inactive
same,ED50,Mus musculus [12],0.28 mg/kg
same,Change,Mus musculus [13],35%
same,pKi,[14],4.14
same,Change,Mus musculus [15],70%
Cc1cc2c(-c3ccccc3)nc(O)nc2c(C#N)c1C,ED50,Mus musculus [1],inactive
same,Change,Mus musculus [2],Not significant
same,Change,Mus musculus [3],Not significant
same,TD50,Mus musculus [4],Not Active
Cc1cc2c(c(C#N)c1C)NC=NC2C (centres undefined),TD50,[5],51.5 mg/kg
same,LD50,[16],150 mg/kg
same,Change,Mus musculus [17],-36%
same,ED50,Mus musculus [6],inactive
same,Change,Mus musculus [18],-56%
CC(=O)c1cc(C)c(C)c(C#N)c1NC(=O)CBr,TD50,[5],600 mg/kg
same,Change,Mus musculus [19],-17%
same,ED50,Mus musculus [12],500 mg/kg
same,Change,Mus musculus [20],Not significant
same,Change,Mus musculus [21],-22%
same,Change,Mus musculus [22],-14%
Cc1cc(C(=O)c2ccccc2)c(NC(=O)CBr)c(C#N)c1C,TD50,[5],600 mg/kg
same,ED50,Mus musculus [12],480 mg/kg
same,Change,Mus musculus [23],49%
same,Change,Mus musculus [24],inactive
same,Change,Mus musculus [22]; 100 mg/kg,70% and 37%
Cc1cc(C(=O)c2ccccc2)c(N)c(C#N)c1C,ED50,Mus musculus [1],inactive
same,Change,Mus musculus [2],Not significant
same,Change,Mus musculus [3],Not significant
same,TD50,Mus musculus [4],Not Active
CN1C(=O)CN=C(c2ccccc2)c2cc(Cl)ccc21 [DIAZEPAM],Change,Mus musculus [10],50%
same,TD50,[5],7.3 mg/kg
same,Change,Mus musculus [11],15%
same,ED50,Mus musculus [12],0.17 mg/kg
same,Change,Mus musculus [25],40%
same,Change,Mus musculus [26],60%
CC1N=CNc2c1cc(-c1ccccc1)c(-c1ccccc1)c2C#N (centres undefined),ED50,Mus musculus [1],inactive
same,Change,Mus musculus [2],Not significant
same,Change,Mus musculus [3],Not significant
same,TD50,Mus musculus [4],Not Active
CC1=NCC(=O)Nc2c1cc(C)c(C)c2C#N,TD50,[5],70 mg/kg
same,LD50,[16],150 mg/kg
same,Change,Mus musculus [27],Not significant
same,ED50,Mus musculus [6],inactive
same,Change,Mus musculus [28],30%
Cc1cc2c(C3CCCCC3)nc(O)nc2c(C#N)c1C,TD50,[5],> 600 mg/kg
same,ED50,Mus musculus [12],260 mg/kg
same,IC50,[29],Not Active
same,Change,Mus musculus [30],44%
same,Change,Mus musculus [31],inactive
Cc1cc2c(-c3ccccc3F)nc(O)nc2c(C#N)c1C,ED50,Mus musculus [1],inactive
same,Change,Mus musculus [2],Not significant
same,Change,Mus musculus [3],Not significant
same,TD50,Mus musculus [4],Not Active
Cc1cc2c(C)ncnc2c(C#N)c1C,TD50,[5],45 mg/kg
same,LD50,[16],150 mg/kg
same,IC50,[29],Not Active
same,ED50,Mus musculus [6],inactive
same,Change,Mus musculus [32],-24%
same,Change,Mus musculus [33],inactive
